Measurements taken from PubChem BioAssay AID623990 (Broad Institute, 2012).
Activity calls are given as the source filed them.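 The calls were made as follows: active = falling cell signal with fitted IC50 no higher than a set limit, twice the top tested dose; inconclusive = flat fit with toxicity between 30 and 70%, or poor fit; inactive = the rest.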

Test system: not listed separately
Test: mammalian cell viability loss in HeLa – CellTiter-Glo luminescence, dry powder, set 2, cytotoxicity control for pyoverdine/PvdQ inhibitor project, dose response (AID 623990)
Conditions: HeLa viability, CellTiter-Glo ATP luminescence; at 120 µM (top of the series)
Procedure, shortened: (§1)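 System – HeLa cells · Amount – 2,500 HeLa cells per well · Medium – phenol red-free DMEM, 10% FBS · Compound dosing – 3-fold dose series · Timing – cells settled 24 h at 37 °C, then compound exposure 48 h · Measured by – CellTiter-Glo luciferase luminescence (0.5X reagent), reporting intracellular ATP · Evaluation – cell viability from luminescent signal, signal drop indicating toxicity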

SMILES	activity change, negative = toxicity
N#CC(c1ccc(F)cc1)c1cccc(C(F)(F)F)n1 (stereo unspecified)	13.5% (inactive)
Clc1ccc(C(c2cccc(Cl)n2)c2nn[nH]n2)cc1 (stereo unspecified)	8.71% (inactive)
N#CC(c1ccc(Cl)cc1)c1cccc(C(F)(F)F)n1 (stereo unspecified)	10.3% (inactive)
COCCNC(C#N)c1ccc(Cl)cc1 (stereo unspecified)	4.87% (inactive)
CCCCC(C#N)c1ccc(Cl)cc1 (stereo unspecified)	13.5% (inactive)
COCCOCCC(C#N)c1ccc(Cl)cc1 (stereo unspecified)	-0.038% (inactive)
N#CC1c2ccc(Cl)cc2CCc2cccnc21 (stereo unspecified)	2.14% (inactive)
CCCCC(C#N)c1ccc(Cl)cn1 (stereo unspecified)	27.3% (inactive)
N#CC(c1ccc(F)cc1)c1cccc(Cl)n1 (stereo unspecified)	-3.39% (inactive)
CCCCC(C#N)c1ccc(F)cn1 (stereo unspecified)	7.3% (inactive)
COCCC(C#N)c1ccc(F)cc1 (stereo unspecified)	6.44% (inactive)
CN(C)CCCC(C#N)c1ccc(Cl)cc1 (stereo unspecified)	23.3% (inactive)
N#CC(c1ccc(Cl)cc1)c1ccccn1 (stereo unspecified)	5.57% (inactive)
N#CC(c1ccc(Cl)cc1)c1cccc(Cl)n1 (stereo unspecified)	12.2% (inactive)
N#CC(c1ccc(C(F)(F)F)c(Cl)n1)c1ccccc1OC(F)(F)F (stereo unspecified)	5.17% (inactive)
N#Cc1cccc(C(C#N)c2ccc(F)cc2)n1 (stereo unspecified)	4.63% (inactive)
N#CC(c1ccc(Cl)cc1)N1CCCC1 (stereo unspecified)	30.4% (inactive)
COCCOCCC(C#N)c1ccc(F)cc1 (stereo unspecified)	3.67% (inactive)
CCCCC(C#N)c1ccccn1 (stereo unspecified)	2.12% (inactive)
CCCCC(C#N)c1ccc(F)cc1 (stereo unspecified)	5.81% (inactive)

Test system: HeLa viability, CellTiter-Glo ATP luminescence
Test: as above
Conditions: not given
Procedure, shortened: as §1

SMILES	IC50
COCCC(C#N)c1ccc(Cl)cc1 (stereo unspecified)	62.2 µM
N#CC(c1ccc(Cl)cc1)c1ncccc1Cl (stereo unspecified)	> 240 µM (inactive)
N#CC(c1cccc(Cl)n1)c1ccc(Cl)cc1F (stereo unspecified)	111 µM
N#CC(c1cccc(C(F)(F)F)n1)c1ccc(Cl)cc1F (stereo unspecified)	> 240 µM (inactive)
CCCCC(c1ccc(Cl)cc1)c1nn[nH]n1 (stereo unspecified)	> 240 µM (inactive)
CN(C)CCCC(C#N)c1ccc(F)cc1 (stereo unspecified)	> 240 µM (inactive)
